Measurements taken from the array DNA melting data of Ke et al. (doi:10.1101/2024.01.08.574731).

Assays:
[1] = folding enthalpy; higher = less favourable; fluorescence melt of hairpins on a sequencing array, two-state fit; details: sodium 0.088 M
Outline: (§1)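 Melting temperature and folding enthalpy were derived from bootstrapped two-state fits. The fitted temperatures were raised by 9.35 °C to agree with UV melts, and four replicates were combined by inverse variance. The underlying data were Cy3 fluorescence images of library hairpins, with annealed Cy3 and quencher oligos, on a sequenced MiSeq flow cell in 50 mM Na-HEPES pH 8.0, 25 mM NaCl, taken in 2.5 °C steps up to 60 °C, normalised to pre-quench Cy3 and to control constructs.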

[2] = melting temperature; fluorescence melt of hairpins on a sequencing array, two-state fit, raised by 9.35 °C to match UV melts; details: sodium 0.088 M
Outline: as §1

| Sequence | folding enthalpy [1] [kcal/mol] | Tm [2] [°C] |
| --- | --- | --- |
| GATCAGCCGCCTGATC ((((((....)))))) | -32.5 | 50.5 |
| GATCAGCCGCTGATC ((((((...)))))) | -41 | 48.7 |
| GATCAGCCGTCTGATC ((((((....)))))) | -43.6 | 51.6 |
| GATCAGCGCCCTGATC ((((((....)))))) | -39.5 | 49 |
| GATCAGCGCTCTGATC ((((((....)))))) | -33.9 | 50.4 |
| GATCAGCGGACTGATC ((((((....)))))) | -33.9 | 50.3 |
| GATCAGCGGGCTGATC ((((((....)))))) | -38.8 | 63.8 |
| GATCAGCTATCTGATC ((((((....)))))) | -34.7 | 49.3 |
| GATCAGCTCACTGATC ((((((....)))))) | -31.9 | 52.2 |
| GATCAGCTCCCTGATC ((((((....)))))) | -32.3 | 49.1 |
| GATCAGCTCTCTGATC ((((((....)))))) | -36.9 | 49.3 |
| GATCAGCTGACTGATC ((((((....)))))) | -37.6 | 51.5 |
| GATCAGCTTGCTGATC ((((((....)))))) | -47.5 | 68.8 |
| GATCAGGAGCTGATC ((((((...)))))) | -32.3 | 46.5 |
| GATCAGGATCCTGATC ((((((....)))))) | -53.1 | 54.3 |
| GATCAGGCCCCTGATC ((((((....)))))) | -46.1 | 53.1 |
| GATCAGGCGCCTGATC ((((((....)))))) | -52.1 | 60.8 |
| GATCAGGCGTCTGATC ((((((....)))))) | -39.3 | 51 |
| GATCAGGCTACTGATC ((((((....)))))) | -43.8 | 57.4 |
| GATCAGGGAAACCCGATC ((((.((....)).)))) | -26.1 | 43 |
| GATCAGGGAAACCTGATC (((((((....))))))) | -41.8 | 59 |
| GATCAGGTCCTGATC ((((((...)))))) | -35.2 | 51.9 |
| GATCAGGTCGCTGATC ((((((....)))))) | -43 | 53.3 |
| GATCAGGTGACTGATC ((((((....)))))) | -46.4 | 54.9 |

| Sequence | folding enthalpy [1] [kcal/mol] | Tm [2] [°C] |
| --- | --- | --- |
| GATCAGGTGGCTGATC ((((((....)))))) | -31.6 | 50.5 |
| GATCAGTACACTGATC ((((((....)))))) | -36.4 | 54.7 |
| GATCAGTACCCTGATC ((((((....)))))) | -35.6 | 49.4 |
| GATCAGTACCTGATC ((((((...)))))) | -44.9 | 48.9 |
| GATCAGTATACTGATC ((((((....)))))) | -45 | 54.3 |
| GATCAGTCATCTGATC ((((((....)))))) | -35.4 | 51.1 |
| GATCAGTCCCTGATC ((((((...)))))) | -46.5 | 50.3 |
| GATCAGTCCTCTGATC ((((((....)))))) | -39.7 | 51.1 |
| GATCAGTCGGCTGATC ((((((....)))))) | -46.8 | 51.5 |
| GATCAGTCTACTGATC ((((((....)))))) | -49.8 | 54.2 |
| GATCAGTGCGCTGATC ((((((....)))))) | -44.1 | 56.6 |
| GATCAGTGTGCTGATC ((((((....)))))) | -52.8 | 56.6 |
| GATCAGTTATCTGATC ((((((....)))))) | -34.2 | 52.1 |
| GATCAGTTCTCTGATC ((((((....)))))) | -42.1 | 52.1 |
| GATCAGTTGACTGATC ((((((....)))))) | -37.3 | 53.5 |
| GATCAGTTGCTGATC ((((((...)))))) | -34.1 | 48.8 |
| GATCATAAGCATGATC ((((((....)))))) | -31.5 | 46.5 |
| GATCATAAGTATGATC ((((((....)))))) | -33.6 | 47.7 |
| GATCATACGGATGATC ((((((....)))))) | -39.6 | 47.1 |
| GATCATAGTATGATC ((((((...)))))) | -35.6 | 47.2 |
| GATCATAGTGATGATC ((((((....)))))) | -36.5 | 47.3 |
| GATCATAGTTATGATC ((((((....)))))) | -40 | 48.2 |
| GATCATATATATGATC ((((((....)))))) | -42 | 48.8 |
| GATCATATCCATGATC ((((((....)))))) | -35.8 | 47.4 |

| Sequence | folding enthalpy [1] [kcal/mol] | Tm [2] [°C] |
| --- | --- | --- |
| GATCATATGGATGATC ((((((....)))))) | -28.1 | 46.1 |
| GATCATATGTATGATC ((((((....)))))) | -41.6 | 48.6 |
| GATCATCACAATGATC ((((((....)))))) | -44.1 | 47.7 |
| GATCATCACATGATC ((((((...)))))) | -36.7 | 49.1 |
| GATCATCAGATGATC ((((((...)))))) | -35.1 | 44.5 |
| GATCATCAGCATGATC ((((((....)))))) | -22.3 | 45 |
| GATCATCAGGATGATC ((((((....)))))) | -36 | 50.6 |
| GATCATCCACATGATC ((((((....)))))) | -34.7 | 46.4 |
| GATCATCCCTATGATC ((((((....)))))) | -37.4 | 47.5 |
| GATCATCCGCATGATC ((((((....)))))) | -35.9 | 47.8 |
| GATCATCCTCATGATC ((((((....)))))) | -33.4 | 45.7 |
| GATCATCCTTATGATC ((((((....)))))) | -37 | 46.3 |
| GATCATCGCATGATC ((((((...)))))) | -31.4 | 49.6 |
| GATCATCTGAATGATC ((((((....)))))) | -33.6 | 46.3 |
| GATCATCTGTATGATC ((((((....)))))) | -36.2 | 47.1 |
| GATCATGAGATGATC ((((((...)))))) | -32.5 | 43.4 |
| GATCATGAGGATGATC ((((((....)))))) | -38.4 | 43.7 |
| GATCATGATATGATC ((((((...)))))) | -31.3 | 48.4 |
| GATCATGATTATGATC ((((((....)))))) | -29.5 | 47.5 |
| GATCATGCAAATGATC ((((((....)))))) | -39.7 | 55.4 |
| GATCATGCAGATGATC ((((((....)))))) | -39.3 | 51.4 |
| GATCATGCCGATGATC ((((((....)))))) | -40.8 | 49.5 |
| GATCATGCGAATGATC ((((((....)))))) | -46.8 | 53.8 |
| GATCATGCGTATGATC ((((((....)))))) | -39 | 48.3 |

| Sequence | folding enthalpy [1] [kcal/mol] | Tm [2] [°C] |
| --- | --- | --- |
| GATCATGCTCATGATC ((((((....)))))) | -44.1 | 51.3 |
| GATCATGGAAACATGGTC ((.((((....)))).)) | -25.8 | 46.6 |
| GATCATGGCCATGATC ((((((....)))))) | -49.5 | 56.3 |
| GATCATGGTGATGATC ((((((....)))))) | -39.4 | 49 |
| GATCATGGTTATGATC ((((((....)))))) | -40.7 | 48.3 |
| GATCATGTAAATGATC ((((((....)))))) | -38.9 | 56.6 |
| GATCATGTATATGATC ((((((....)))))) | -41.7 | 55.3 |
| GATCATGTCGATGATC ((((((....)))))) | -37.1 | 51 |
| GATCATGTCTATGATC ((((((....)))))) | -38.9 | 53.1 |
| GATCATTAAATGATC ((((((...)))))) | -28.6 | 44 |
| GATCATTAACATGATC ((((((....)))))) | -28.6 | 44.7 |
| GATCATTACTATGATC ((((((....)))))) | -41.7 | 48.6 |
| GATCATTCCCATGATC ((((((....)))))) | -42.6 | 46.8 |
| GATCATTCCGATGATC ((((((....)))))) | -41.3 | 49.1 |
| GATCATTCGAATGATC ((((((....)))))) | -46.8 | 50.5 |
| GATCATTCTCATGATC ((((((....)))))) | -32.8 | 47.1 |
| GATCATTGACATGATC ((((((....)))))) | -24.1 | 43.6 |
| GATCATTGCGATGATC ((((((....)))))) | -38.8 | 51.8 |
| GATCATTTAATGATC ((((((...)))))) | -27.6 | 48 |
| GATCATTTAGATGATC ((((((....)))))) | -37.4 | 47.6 |
| GATCATTTCTATGATC ((((((....)))))) | -41.4 | 48.6 |
| GATCATTTGAATGATC ((((((....)))))) | -35.4 | 48.2 |
| GATCATTTGTATGATC ((((((....)))))) | -36 | 47.4 |
| GATCATTTTGATGATC ((((((....)))))) | -51.2 | 49.5 |
